Measured values published in ChEMBL document CHEMBL1955847, “2-Morpholinoisoflav-3-enes as flexible intermediates in the synthesis of phenoxodiol, isophenoxodiol, equol and analogues: vasorelaxant properties, estrogen receptor binding and Rho/RhoA kinase pathway inhibition” (Bioorg Med Chem, 2012).
Activity calls are given as the source filed them. The calls are words filed in the database; no cut-off is given here.

Columns and labels:
Aorta [1] = assay: Vasorelaxant activity in Sprague-Dawley rat thoracic aorta assessed as inhibition of U46619-induced vascular tension at 100 uM pretreated for 30 mins; format: functional, tissue-based
Summary of the method: (§1)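 Male Sprague-Dawley thoracic aortic rings were held in Krebs-bicarbonate at 37 °C, pH 7.4, gassed with 95% O2/5% CO2. Rings were pretreated 30 min with compound or vehicle, then contracted with 30 nM U46619, and vascular tension was recorded. Final DMSO was 0.1%. n = 2, run in duplicate.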

Aorta [2] = assay: Vasorelaxant activity in Sprague-Dawley rat thoracic aorta assessed as inhibition of U46619-induced GTP RhoA level at 100 uM pretreated for 30 mins measured after 45 mins by spectrometric analysis; format: functional, tissue-based
Summary of the method: (§2)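 Male Sprague-Dawley thoracic aortic rings were denuded of endothelium and pretreated 30 min with compound, flavone or vehicle, then contracted with 30 nM U46619. Rings were snap-frozen in liquid N2 and homogenized in lysis buffer, then spun at 12,000g for 15 min at 4 °C. Supernatant was run in a RhoA G-LISA with HRP detection and absorbance read at 490 nm. Triplicate.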

Aorta [3] = assay: Vasorelaxant activity in Sprague-Dawley rat thoracic aorta assessed as inhibition of phenylephirne-induced contraction; format: functional, tissue-based
Summary of the method: (§3)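 Aortic rings 2–3 mm long from male Sprague-Dawley rats were bathed in Krebs-bicarbonate at 37 °C, pH 7.4, aerated with 95% O2/5% CO2, and equilibrated 1 h at 1 g resting tension. Rings were maximally contracted with KPSS (122.7 mM KCl) and re-equilibrated, then given submaximal phenylephrine. Endothelium was checked with acetylcholine, and cumulative concentration-response curves were run. DMSO was at most 0.1%. n = 3–5.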

Estrogen receptor = target: T1, Estrogen receptor (Rattus norvegicus, UniProt P06211); assay: Displacement of [3H]estradiol from rat uterine cytosolic estrogen receptor
T1 sequence (P06211 whole entry): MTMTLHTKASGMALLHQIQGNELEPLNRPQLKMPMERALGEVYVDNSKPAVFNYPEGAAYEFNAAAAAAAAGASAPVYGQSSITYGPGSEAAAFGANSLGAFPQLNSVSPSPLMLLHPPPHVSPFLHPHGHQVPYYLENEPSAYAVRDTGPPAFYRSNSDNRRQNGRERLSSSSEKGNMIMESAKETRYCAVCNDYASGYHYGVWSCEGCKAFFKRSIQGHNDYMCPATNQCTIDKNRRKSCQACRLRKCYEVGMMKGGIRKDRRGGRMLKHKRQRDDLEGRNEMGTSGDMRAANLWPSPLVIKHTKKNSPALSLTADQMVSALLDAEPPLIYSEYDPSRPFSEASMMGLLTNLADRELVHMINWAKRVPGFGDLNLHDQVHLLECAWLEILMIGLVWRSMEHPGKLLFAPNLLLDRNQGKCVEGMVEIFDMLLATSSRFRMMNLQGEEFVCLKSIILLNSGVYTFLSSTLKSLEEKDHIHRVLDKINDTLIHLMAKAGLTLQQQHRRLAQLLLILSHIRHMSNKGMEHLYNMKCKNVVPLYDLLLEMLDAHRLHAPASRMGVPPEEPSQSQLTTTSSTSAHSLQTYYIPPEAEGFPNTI
Summary of the method: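 Rat uterine cytosol incubated with 0.2 nM [3H]-estradiol in 10 mM Tris (pH 7.4, 1.5 mM EDTA, 10% w/v glycerol, 1 mM PMSF), with and without ICI 182,780 to define binding. Compounds were made from 10 mM DMSO stocks and diluted into buffer, giving 0.1% v/v DMSO at the top concentration and in all lower dilutions.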

Aorta [4] = assay: Vasorelaxant activity in Sprague-Dawley rat thoracic aorta assessed as inhibition of U46619-induced GTP RhoA level at 300 uM pretreated for 30 mins measured after 45 mins by spectrometric analysis; format: functional, tissue-based; summary of the method: as §2
Aorta [5] = assay: Vasorelaxant activity in Sprague-Dawley rat thoracic aorta assessed as inhibition of U46619-induced vascular tension at 300 uM pretreated for 30 mins; format: functional, tissue-based; summary of the method: as §1
Aorta [6] = assay: Vasorelaxant activity in Sprague-Dawley rat thoracic aorta assessed as inhibition of phenylephirne-induced contraction in presence of 0.1 uM estrogen receptor antagonist ICI 182780; format: functional, tissue-based
Aorta [7] = assay: Vasorelaxant activity in Sprague-Dawley rat thoracic aorta assessed as inhibition of phenylephirne-induced contraction at highest concentration; format: functional, tissue-based; summary of the method: as §3

| IC50 (Estrogen receptor) [µM] | pIC50 (Estrogen receptor) | SMILES | Activity (Aorta [1]) | Activity (Aorta [2]) | Activity (Aorta [3]) | Activity (Aorta [4]) | Activity (Aorta [5]) | Activity (Aorta [6]) | Activity (Aorta [7]) |
| --- | --- | --- | --- | --- | --- | --- | --- | --- | --- |
| 3.63 | – | Oc1ccc2c(c1)OCC(c1ccccc1)C2 (stereo unspecified) | Active | Active | Dose-dependent effect | – | – | – | – |
| 0.234 | – | Oc1ccc(C2=COc3cc(O)ccc3C2)cc1 [ISOPHENOXODIOL] | – | – | Dose-dependent effect | – | – | – | – |
| – | – | O=c1cc(-c2ccccc2)oc2ccccc12 | – | – | – | Active | Active | – | – |
| 0.661 | – | Oc1ccc(C2=Cc3ccc(O)cc3OC2)cc1 [IDRONOXIL] | Active | Active | Dose-dependent effect | – | – | – | – |
| 7.59 | – | Oc1ccc(C2COc3ccccc3C2)cc1 (stereo unspecified) | Active | Active | Dose-dependent effect | – | – | – | – |
| – | > 5 | c1ccc(C2COc3ccccc3C2)cc1 (stereo unspecified) | Active | Active | – | – | – | inactive | Active |
| 1.66 | – | Oc1ccc(C2COc3cc(O)ccc3C2)cc1 (racemic) | Active | Active | Dose-dependent effect | – | – | – | – |

| SMILES | IC50 (Estrogen receptor) [µM] | pIC50 (Estrogen receptor) | Activity (Aorta [1]) | Activity (Aorta [2]) | Activity (Aorta [3]) | Activity (Aorta [4]) | Activity (Aorta [5]) | Activity (Aorta [6]) | Activity (Aorta [7]) |
| --- | --- | --- | --- | --- | --- | --- | --- | --- | --- |
| C[C@]12CC[C@@H]3c4ccc(O)cc4C[C@@H](CCCCCCCCC[S+]([O-])CCCC(F)(F)C(F)(F)F)[C@H]3[C@@H]1CC[C@@H]2O (stereo partly specified) [FULVESTRANT] | 0.00589 | – | – | – | – | – | – | – | – |
